Screening results: PubChem BioAssay, several laboratories
DSG3 Ab inh: blocks pemphigus antibody binding to human desmoglein-3. DSG3-coupled beads, scFv-anti-DSG3-GFP binding, flow cytometry; stronger effect = lower value. binding (percent of control), % at 10 µM. 310,000 compounds, 0.48% hits. P32926;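 active means binding more than 3 SD below its plate's average and above zero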
Target sequence (P32926 whole entry, looked up): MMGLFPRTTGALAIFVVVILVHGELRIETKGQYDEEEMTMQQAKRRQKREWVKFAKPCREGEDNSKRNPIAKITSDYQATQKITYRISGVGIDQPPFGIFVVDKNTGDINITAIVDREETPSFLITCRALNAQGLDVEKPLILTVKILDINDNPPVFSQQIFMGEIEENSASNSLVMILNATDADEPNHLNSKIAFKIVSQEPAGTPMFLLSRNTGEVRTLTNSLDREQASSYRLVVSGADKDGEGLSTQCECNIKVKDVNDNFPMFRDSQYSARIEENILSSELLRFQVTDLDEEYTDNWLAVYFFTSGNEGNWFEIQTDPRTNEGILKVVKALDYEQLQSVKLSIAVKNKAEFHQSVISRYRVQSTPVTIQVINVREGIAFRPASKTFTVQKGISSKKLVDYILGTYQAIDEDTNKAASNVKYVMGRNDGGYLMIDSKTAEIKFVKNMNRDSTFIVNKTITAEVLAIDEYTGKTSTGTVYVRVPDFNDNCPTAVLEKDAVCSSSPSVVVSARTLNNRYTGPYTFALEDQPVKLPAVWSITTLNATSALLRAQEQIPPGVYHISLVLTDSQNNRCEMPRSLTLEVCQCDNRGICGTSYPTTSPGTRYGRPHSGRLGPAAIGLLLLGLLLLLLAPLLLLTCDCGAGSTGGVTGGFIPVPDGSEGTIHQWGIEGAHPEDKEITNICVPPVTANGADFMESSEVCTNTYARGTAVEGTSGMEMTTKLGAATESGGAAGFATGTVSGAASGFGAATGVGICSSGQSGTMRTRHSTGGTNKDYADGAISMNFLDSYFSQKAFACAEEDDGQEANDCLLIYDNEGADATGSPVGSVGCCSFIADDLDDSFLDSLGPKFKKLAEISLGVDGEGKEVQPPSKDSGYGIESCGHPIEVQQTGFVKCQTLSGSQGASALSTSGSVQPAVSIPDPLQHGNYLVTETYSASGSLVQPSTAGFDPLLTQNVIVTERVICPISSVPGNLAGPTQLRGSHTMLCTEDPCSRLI
Scp-1 inhibitor: inhibitors of human Scp-1 phosphatase; inhibition, % at 20 µM; Recombinant Scp1, phosphopeptide, malachite green phosphate absorbance; 340,000 compounds, 0.88% hits;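 active means inhibition above about 50% at 20 µM, limit read from the data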;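 further: plate controls were DMSO wells with enzyme for no effect and wells lacking enzyme for full effect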
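System: truncated SCP-1 phosphatase (76-261aa); medium: Tris acetate buffer pH 5.5 with MgCl2 and Tween-20; incubation: 45 min room-temperature reaction, 5 min colour, 30 min stabiliser; compound: single 20 µM dose, 1% DMSO; reagent: Phosphorylated 17-residue peptide substrate; read-out: % inhibition at 20 µM; technique: colorimetric free-phosphate detection, absorbance 630 nm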
SUMO1-SIM PPI: alters human SUMO1 binding to SIM partners; AID 602429; SUMO1 binding to a labelled peptide, TR-FRET, 1 h; inhibition, % at 20 µM; 360,000 compounds, 0.33% hits; P63165; in the data active means inhibition above about 37%
STEP block: STEP (human) phosphatase inhibition; P54829; recombinant STEP, OMFP fluorogenic substrate, fluorescence; inhibition, % at 20 µM; 360,000 compounds, 0.25% hits; AID 588621;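 active means inhibition at 20 µM, scaled per plate between control wells, above about 37%, limit read from the data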;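 further: 0% = DMSO with enzyme and substrate and 100% = substrate only without enzyme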
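System: isolated STEP enzyme; schedule: 20 min enzyme reaction at room temperature, protected from light; medium: Bis-Tris buffer pH 6.0, 2.5 mM DTT, 0.005% Tween 20; signal: fluorescence, 480/540 nm; dosing: single compound dose of 20 µM, 1% DMSO final; also added: OMFP substrate, 25 µM final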
LMPTP inh: LMPTP (human) inhibition | recombinant LMPTP-A, OMFP fluorogenic substrate, fluorescence intensity | inhibition, % at 20 µM | 360,000 compounds, 0.22% hits;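 active means compounds that cut the enzyme signal by at least half of the control window in the single-dose screen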;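 further: plate controls were DMSO wells with enzyme plus substrate for no effect and substrate without enzyme for full effect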
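Test system: LMPTP-A phosphatase enzyme; input: 0.625 nM LMPTP-A final; reagent: OMFP substrate, 400 µM final; compound dosing: 20 µM single dose, 3% DMSO; incubation: 50 min dark incubation at room temperature; measured by: endpoint fluorescence intensity from OMFP dephosphorylation; measure: % inhibition relative to no-enzyme and uninhibited control wells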
An asterisk follows results filed as active; . = no result given. Rows were chosen to be rich in hits. Some 1.7% of all compounds tested hit in one or more screens of this group.

SMILES	DSG3 Ab inh	Scp-1 inhibitor	SUMO1-SIM PPI	STEP block	LMPTP inh
O=C(O)c1ccc(S(=O)(=O)c2ccc([N+](=O)[O-])cc2[N+](=O)[O-])cc1	91.7	2.2	-23.2	6.7	-1.1
CCCCN(C(=O)c1cc(S(=O)(=O)N2CCCCCC2)ccc1OC)c1ccccc1	96.3	-6.6	59.9*	3.2	2.0
CCCOC(=O)C1=C(C)NC(=O)NC1c1cccc2ccccc12 (stereo not given)	2.5*	6.9	-3.3	-0.7	1.0
Cc1ccc(Cl)cc1Nc1nc(-c2sc(NC(=O)C(C)(C)C)nc2C)cs1	100.2	14.5	104.3*	0.8	1.5
COc1ccc(CC(=O)Nc2ccc(-c3csc(C)n3)cc2)cc1	104.2	8.6	0.6	-0.7	0.9
Oc1ccccc1-c1nnc(COc2ccc(Cl)cc2Cl)o1	65.8*	10.9	0.8	-1.1	1.1
Cc1cc(=O)[nH]c2ccccc12	92.7	-9.7	-2.0	1.1	-0.6
COc1cc2c(cc1OC)C(=O)C(c1ccc3c(c1)OCO3)CC2 (stereo not given)	104.7	.	-2.0	2.4	1.4
COc1ccc2nc(-n3c(O)c(C4=c5ccccc5=NC4=O)[nH]c3=S)sc2c1	96.8	84.9*	10.2	2.7	15.3
Clc1ccc(CSc2ccc(-c3ccccn3)nn2)cc1	13.3*	-8.4	-1.8	0.8	0.0
CC1CC(C)CN(C(=O)COC(=O)c2nccnc2N)C1 (stereo not given)	103.7	-2.2	-11.1	-0.4	0.2
CCCN(C(=O)c1cc(-c2ccco2)nc2ccccc12)c1c(N)n(Cc2ccccc2)c(=O)[nH]c1=O	86.6*	74.4*	0.2	5.8	13.3
O=c1c2c([nH]c3ccccc13)C(=C1CCCC1)CC2	93.3	7.1	27.7	9.9	59.2*
CCCNC(=O)CN1C(=O)NC(CC)(c2ccc(F)cc2)C1=O (stereo not given)	94.0	-6.4	-2.3	-4.1	-0.5
CC(C)NC(=O)c1sc(=S)n2c1[nH]c(=O)c1ccc(C(=O)NCCc3ccc(Cl)cc3)cc12	124.9	-6.8	26.5	40.0*	33.7
COc1ccc([N+](=O)[O-])cc1NC(=O)C(C)OC(=O)CSC(C)C(=O)Nc1cc(C)on1 (stereo not given)	106.6	1.4	-20.7	0.5	-0.1
COc1ccc(C2NCCc3c2[nH]c2ccccc32)cc1CN1CCc2cc(OC)c(OC)cc2C1C (stereo not given)	96.0	4.5	-47.9	-2.0	52.3*
O=C(C=Cc1cccs1)c1ccccc1	100.8	-19.1	-12.0	1.6	1.2
Cc1ccc(C(=O)NNC(=O)c2csc(N3CCOCC3)n2)o1	95.7*	3.7	3.4	0.7	4.3
O=S(=O)(Nc1cc2nc3ccccc3nc2n1Cc1ccccc1)c1ccc(Cl)cc1	94.8	-14.0	51.4*	-12.9	38.0
Cc1ccc(-n2nc3c(=O)n(CC(=O)NCc4ccccn4)nc(C)c3c2C)cc1	.	-6.8	1.7	-1.7	-1.0
Nc1c(-c2cccs2)cnn1-c1nc(-c2ccc(F)cc2)cs1	-16.2*	-2.4	2.7	1.2	0.2
COc1ccc(NC(=O)CSc2nc3c([nH]c4ccccc43)c(=O)n2C)c(OC)c1	49.4*	-0.7	-0.7	0.7	2.3
CCn1cc(C(=O)NCc2ccccc2Cl)cn1	125.6	-3.7	-4.0	-2.7	1.9
COC(=O)c1sc(S(=O)(=O)NC(C)C(=O)O)c(C(=O)OC)c1C (stereo not given)	101.6	-7.3	4.1	-3.8	-0.8
SMILES	DSG3 Ab inh	Scp-1 inhibitor	SUMO1-SIM PPI	STEP block	LMPTP inh
C[C@@H]1CN(C(=O)c2nc3ccc(Cl)cn3c2CN(C)CCc2cnn(C)c2)C[C@H](C)O1	95.6	-7.4	12.7	1.1	-0.1
COc1ccc(NC(=O)NCc2ccc3c(c2)OCO3)cc1	82.0*	-8.0	-1.2	-1.7	0.9
CN(C)c1ccc(C=c2c3cc(O)ccc3n3c2cc(-c2ccccc2)[n+]3C)cc1	.	7.1	68.8*	13.5	93.8*
COc1ccc(N(CC(=O)Nc2ccc(OC)c(Cl)c2)S(=O)(=O)c2c(C)noc2C)cc1	102.1	-28.4	-1.8	-1.5	0.9
CC(=O)C[C@H]1SC[C@@H](C(C)C)N1S(=O)(=O)c1ccc(C)cc1	.	.	1.2	.	-1.9
Cc1cccnc1NC(=O)CSc1ccc2c(c1)OCCO2	97.0	-1.1	0.9	-1.6	-0.6
COC(=O)CCC(=O)OC1(C)C(=O)C=C2C=C(c3ccsc3)OC=C2C1=O (stereo not given)	43.1*	6.7	18.9	-0.4	4.8
CCN(c1ccc(C)c(C)c1)S(=O)(=O)c1ccc2c(c1)CCN2C(=O)CCC(=O)O	272.9	-6.8	47.1*	1.9	-0.5
N=c1c(C(=O)NCc2ccco2)cc2c(=O)n3ccccc3nc2n1CC1CCCO1 (stereo not given)	105.0	-0.4	-2.2	-2.4	17.0
CC(=O)N1CCN(Cc2cc(=O)oc3ccc4ccccc4c23)CC1	.	.	-26.9	0.1	-0.1
COc1ccc(C(=O)c2sc3nc(-c4ccc(OC)cc4)ccc3c2N)cc1	26.3*	-12.8	-7.0	-1.3	1.4
Cc1ccc2c(nc3s/c(=C/c4cccs4)c(=O)n32)c1C	99.9	22.1	-2.3	1.9	1.5
CC(=C/c1ccco1)/C=N/NC(=O)c1nnn(-c2nonc2N)c1CN(C)C	.	-5.5	-8.0	-2.7	2.0
Cc1ccc(C(=O)COC(=O)c2cc(=O)[nH]c3ccccc23)cc1C	97.9	80.6*	9.7	24.6	23.9
O=C(c1ccc2nc(-c3ccco3)c(-c3ccco3)nc2c1)N1CCN(c2ncccn2)CC1	.	94.6*	34.0	9.1	25.9
CCc1noc(C)c1C(=O)OCC(=O)Nc1cccc(C)c1	100.6	-6.1	1.7	-2.8	-0.5
Cc1ccc(CN2CCC(CNS(=O)(=O)c3ccc(-c4ccc(=O)[nH]n4)s3)CC2)cc1	125.8	-1.4	-33.6	-1.4	0.5
O=C(COC(=O)c1c2c(nc3ccccc13)/C(=C/c1ccco1)CC2)NC1CCCC1	109.3	77.8*	18.0	18.4	47.5
CC(C)(C)c1ccc(OCCNCc2ccccc2)cc1	114.7	-5.2	-0.2	-0.3	-4.1
Cc1nc2c(C#N)c(C)[nH]n2c(=O)c1Cc1ccccc1	98.4	-4.6	17.6	0.7	-2.3
O=[N+]([O-])c1ccc(-c2nc(Nc3cccc(O)c3)c3ccccc3n2)cc1	101.2	-10.4	-27.5	-5.2	6.7
Cc1nc(SCC(=O)Nc2c(C)n(C)n(-c3ccccc3)c2=O)c(C#N)c(C)c1C	97.7	1.1	19.5	-0.3	-0.9
CC(C)Cc1cc(C(=O)Nc2cc(Cl)ccc2Cl)no1	-39.0*	-16.7	1.8	3.4	0.4
O=[N+]([O-])c1cc(CN2CCN(c3cccc(C(F)(F)F)c3)CC2)c2cccnc2c1O	94.5	-10.3	.	.	.
CCOC(=O)C1=C(COc2ccccc2)NC(=O)NC1c1ccc(Cl)cc1 (stereo not given)	107.4	49.7	68.7*	-2.8	-1.1
CCc1cc2cc(C)c(C)cc2nc1SCC(=O)Nc1cc(C)on1	59.9*	-1.3	1.2	1.0	0.9
CCC(=O)c1ccc(OCC(=O)Nc2ccc3c(c2)OCCO3)cc1	-3.4*	-6.8	2.3	1.4	-1.0
O=S(=O)(/C=C/C=C/S(=O)(=O)c1ccccc1)c1ccccc1	89.0	-0.3	40.5*	0.9	0.2
COC(=O)c1nnn(-c2nonc2N)c1CSc1nnc(N)s1	92.5	-1.8	-6.8	1.6	-3.2
